Experimental data as given in ChEMBL document CHEMBL5252523, “Searching for New Leads for Tuberculosis: Design, Synthesis, and Biological Evaluation of Novel 2-Quinolin-4-yloxyacetamides” (J Med Chem, 2016).
≈ marks a conversion by molar mass, not a printed value.

Assays:
[1] = tested on: Mycobacterium tuberculosis; assay: Antimycobacterial activity against Mycobacterium tuberculosis H37Rv ATCC 25618 assessed as inhibition of microbial growth incubated for 6 days by resazurin based assay; format: functional; settings: H37Rv ATCC 25618, 144 h, time 6 day
Summary of the method: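 Ten two-fold dilutions made in neat DMSO, tested in Middlebrook 7H9 with the H37Rv inoculum. Controls: isoniazid from 4 μg/ml as positive control; rifampicin 1 μM as no-growth control. Plates sat sealed at 37 °C without shaking for 6 days.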

[2] = Chromatographic hydrophobicity index, log D of the compound in phosphate buffer at pH 7.4 by UV-HPLC analysis; format: physicochemical
[3] = Kinetic aqueous solubility of compound in phosphate buffer at pH 7.4 incubated for 1 hrs by CLND assay; format: physicochemical; settings: read-out: Kinetic_solubility
[4] = Artificial membrane permeability of the compound incubated for 3 hrs by HPLC analysis; format: ADME; settings: PAMPA, read-out: permeability
[5] = Cytotoxicity against human HepG2 cells assessed as cell growth inhibition incubated for 48 hrs by CellTiter-Glo reagent based analysis; format: toxicity
Summary of the method: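 HepG2 cells kept in Eagle's MEM with 10% heat-inactivated FBS, 1% NEAA and penicillin/streptomycin, seeded at ~3000 cells/well onto pre-dispensed compound. Incubation was 48 h at 37 °C, 5% CO2. Plates were equilibrated to room temperature, CellTiter-Glo was added, and ATP luminescence was read after 10 min as the viability read-out.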

Row | SMILES | MIC [1] | chromatographic logD [2] | solubility kinetic at 1 h [3] | Papp at 3 h [4] | IC50 at 48 h [5]
1 | COc1ccc2nc(C)cc(OCC(=O)NCc3cc(C)cc(C)c3)c2c1 | 31 µM | 5.25 | 92 µM (≈ 33.5 µg/mL) | < 0.3 ×10⁻⁶ cm/s | > 100 µM
2 | CCCc1cc(OCC(=O)Nc2cc(C)cc(C)c2)c2cc(OC)ccc2n1 | > 250 µM | 6.44 | 12 µM (≈ 4.54 µg/mL) | – | 12.6 µM
3 | Cc1cc(C)cc(NC(=O)COc2cc(C)nc3ccc(OC(F)(F)F)cc23)c1 | > 250 µM | 6.79 | – | < 3 ×10⁻⁶ cm/s | > 100 µM
4 | Cc1cc(C)cc(NC(=O)COc2cc(C(F)(F)F)nc3ccc(OC(F)(F)F)cc23)c1 | > 250 µM | 7.96 | 34 µM (≈ 15.6 µg/mL) | < 0.3 ×10⁻⁶ cm/s | > 100 µM
5 | Cc1cc(C)cc(NC(=O)COc2cc(C)nc3ccccc23)c1 | 24 µM | 5.39 | 55 µM (≈ 17.6 µg/mL) | 37 ×10⁻⁶ cm/s | > 100 µM
6 | COc1ccc2nc(C)cc(OCc3nc4ccccc4[nH]3)c2c1 | 16 µM | 3.59 | 13 µM (≈ 4.15 µg/mL) | – | > 100 µM
7 | COc1ccc2nc(C)cc(OCC(=O)Nc3ccncc3)c2c1 | > 250 µM | 2.5 | 91.5 µM (≈ 29.6 µg/mL) | 56 ×10⁻⁶ cm/s | > 100 µM
8 | COc1ccc2nc(C)cc(OC3CCN(c4ccccc4)C3=O)c2c1 (stereo not given) | 125 µM | 4.99 | 215 µM (≈ 74.9 µg/mL) | 55 ×10⁻⁶ cm/s | 100 µM
9 | Cc1cc(C)cc(NC(=O)COc2cc(C(F)(F)F)nc3cc4c(cc23)OCO4)c1 | > 250 µM | 6.73 | < 1 µM | < 3 ×10⁻⁶ cm/s | > 100 µM
10 | COc1ccc2nc(C)cc(NC(=O)C(=O)Nc3cc(C)cc(C)c3)c2c1 | > 125 µM | 6.47 | 10 µM (≈ 3.63 µg/mL) | – | > 100 µM
11 | COc1ccc2c(OCC(=O)Nc3cc(C)cc(C)c3)cc(C)nc2c1 | > 250 µM | 5.59 | – | – | 50.1 µM
12 | CSc1ccc2nc(C)cc(OCC(=O)Nc3cc(C)cc(C)c3)c2c1 | > 125 µM | 6.42 | 3 µM (≈ 1.1 µg/mL) | – | > 100 µM
13 | COc1ccc2nc(C)cc(OCC(=O)Nc3nc(C)c(C)s3)c2c1 | 62 µM | 4.24 | 31.5 µM (≈ 11.3 µg/mL) | 44 ×10⁻⁶ cm/s | > 100 µM
14 | COc1ccc2nc(C)cc(OCC(=O)NNC(=O)c3ccncc3)c2c1 | 62 µM | 1.48 | ≥ 375 µM | 3.3 ×10⁻⁶ cm/s | > 100 µM
15 | COc1ccc2nc(C)cc(OCC(=O)Nc3ccc(F)cc3)c2c1 | 12 µM | 4.49 | 104 µM (≈ 35.4 µg/mL) | 23 ×10⁻⁶ cm/s | 63.1 µM
16 | Cc1cc(C)cc(NC(=O)COc2cc(C)nc3ccc(F)cc23)c1 | 15.6 µM | 5.79 | 28 µM (≈ 9.47 µg/mL) | 31 ×10⁻⁶ cm/s | 63.1 µM
17 | COc1cccc(NC(=O)COc2cc(C)nc3ccc(OC)cc23)c1 | 6.4 µM | 4.49 | 35 µM (≈ 12.3 µg/mL) | 47 ×10⁻⁶ cm/s | > 100 µM
18 | COc1ccc2nc(C)cc(OCC(=O)Nc3cc(OC)c(Cl)cc3OC)c2c1 | > 125 µM | 5.8 | 3 µM (≈ 1.25 µg/mL) | – | > 100 µM

Row | SMILES | MIC [1] | chromatographic logD [2] | solubility kinetic at 1 h [3] | Papp at 3 h [4] | IC50 at 48 h [5]
19 | COc1ccc2nc(C)cc(OCC(=O)Nc3ccccn3)c2c1 | 15.7 µM | 3.49 | 29 µM (≈ 9.38 µg/mL) | 48 ×10⁻⁶ cm/s | > 100 µM
20 | CCC(Oc1cc(C)nc2ccc(OC)cc12)C(=O)Nc1cc(C)cc(C)c1 (stereo not given) | > 250 µM | 6.28 | 123 µM (≈ 46.6 µg/mL) | 39 ×10⁻⁶ cm/s | 79.4 µM
21 | COc1ccc2nc(C(F)(F)F)cc(OCC(=O)Nc3cc(C)cc(C)c3)c2c1 | > 250 µM | 7.02 | 15 µM (≈ 6.07 µg/mL) | < 1 ×10⁻⁶ cm/s | > 100 µM
22 | COc1ccc2nc(C)c(NC(=O)C(=O)Nc3cc(C)cc(C)c3)c(O)c2c1 | > 125 µM | 3.76 | 10 µM (≈ 3.79 µg/mL) | – | > 100 µM
23 | COc1ccc2nc(C)cc(OCC(=O)Nc3noc(C)c3C)c2c1 | 187 µM | 3.3 | 196 µM (≈ 66.7 µg/mL) | 62.5 ×10⁻⁶ cm/s | > 100 µM
24 | COc1ccc2nc(C)cc(OC(C)C(=O)Nc3cc(C)cc(C)c3)c2c1 (stereo not given) | 125 µM | 5.76 | 61 µM (≈ 22.2 µg/mL) | 32 ×10⁻⁶ cm/s | 39.8 µM
25 | COc1ccc2nc(C)cc(OCC(=O)Nc3ccc(Cl)c(C(F)(F)F)c3)c2c1 | 47 µM | 6.22 | 17 µM (≈ 7.22 µg/mL) | – | 79.4 µM
26 | COc1ccc2nc(C)cc(OCC(=O)Nc3nccs3)c2c1 | > 250 µM | 3.2 | 54 µM (≈ 17.8 µg/mL) | 112 ×10⁻⁶ cm/s | > 100 µM
27 | COc1ccc2nc(C)cc(OCC(=O)Nc3ccc(S(=O)(=O)Nc4cc(C)on4)cc3)c2c1 | 125 µM | 2.2 | ≥ 381 µM | 1.5 ×10⁻⁶ cm/s | > 100 µM
28 | COc1ccc2nc(C)cc(NCC(=O)Nc3cc(C)cc(C)c3)c2c1 | 47 µM | 3.59 | 204 µM (≈ 71.3 µg/mL) | 31 ×10⁻⁶ cm/s | 6.31 µM
29 | Cc1cc(C)cc(NC(=O)COc2cc(C)nc3ccc(OCc4ccccc4)cc23)c1 | > 250 µM | 7.03 | < 1 µM | < 1 ×10⁻⁶ cm/s | > 100 µM
30 | Cc1cc(C)cc(NC(=O)COc2cc(C)nc3ccc(C(F)(F)F)cc23)c1 | > 250 µM | 6.67 | 10 µM (≈ 3.88 µg/mL) | < 3 ×10⁻⁶ cm/s | > 100 µM
31 | COc1ccc2nc(C)cc(OC(C(=O)Nc3cc(C)cc(C)c3)c3ccccc3)c2c1 (stereo not given) | > 125 µM | 7.13 | 2 µM (≈ 0.853 µg/mL) | < 3 ×10⁻⁶ cm/s | > 100 µM
32 | COc1cc2nc(C)cc(OCC(=O)Nc3cc(C)cc(C)c3)c2cc1OC | > 250 µM | 4.84 | – | 60.5 ×10⁻⁶ cm/s | 10 µM
33 | CCOc1ccc2nc(C)cc(OCC(=O)Nc3cc(C)cc(C)c3)c2c1 | > 250 µM | 5.98 | – | < 3 ×10⁻⁶ cm/s | > 100 µM
34 | Cc1cc(C)cc(NC(=O)COc2cc(C)nc3ccc(Cl)cc23)c1 | 40 µM | 6.38 | 8 µM (≈ 2.84 µg/mL) | – | > 100 µM
35 | COc1ccc2nc(C)cc(OCC(=O)Nc3ccc(Br)c(C)c3)c2c1 | 3.9 µM | 5.95 | < 1 µM | – | 15.8 µM
36 | COc1ccc2nc(C)c3nc(C(=S)Nc4cc(C)cc(C)c4)sc3c2c1 | > 125 µM | – | 35 µM (≈ 13.8 µg/mL) | < 3 ×10⁻⁶ cm/s | > 100 µM
